Reference: ChEMBL document CHEMBL1148054, “Chemical and bioactive constituents from Zanthoxylum simulans” (J Nat Prod, 1994)
Calls of active or inactive are those of the source. No cut-off for these calls is given here.

Tests used:
HL-60 [1] = assay: Induction of terminal cell differentiation in human HL60 cells assessed as cell viability at 4 uM by trypan blue exclusion method; format: functional; conditions: read-out: Activity
Procedure, shortened: (§1)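 HL-60 cells preincubated 18 h at 1.2×10^5 cells/ml, then exposed 4 days to samples in DMSO (final 0.1%). Viability by trypan blue exclusion: viable/(viable+dead)×100. Cell counts also taken after 4 days.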

HL-60 [2] = assay: Induction of terminal cell differentiation in human HL60 cells assessed as cell viability at 8.1 uM by trypan blue exclusion method; format: functional; conditions: read-out: Activity; procedure, shortened: as §1
HL-60 [3] = assay: Induction of terminal cell differentiation in human HL60 cells assessed as cell viability at 16.2 uM by trypan blue exclusion method; format: functional; conditions: read-out: Activity; procedure, shortened: as §1
HL-60 [4] = assay: Induction of terminal cell differentiation in human HL60 cells assessed as cell viability at 32.3 uM by trypan blue exclusion method; format: functional; conditions: read-out: Activity; procedure, shortened: as §1
HL-60 [5] = assay: Induction of terminal cell differentiation in human HL60 cells assessed as cell viability at 64.6 uM by trypan blue exclusion method; format: functional; conditions: read-out: Activity; procedure, shortened: as §1
HL-60 [6] = assay: Induction of terminal cell differentiation in human HL60 cells assessed as naphthol AS-D chloroacetate esterase activity at 4 uM after 4 days; format: functional
Procedure, shortened: (§2)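 HL-60 cells were grown in RPMI 1640 with 5% heat-inactivated calf serum at 37°, 5% CO2. They were diluted to 1.2×10^5 cells/ml, preincubated 18 h, then exposed 4 days to DMSO-dissolved samples (final DMSO 0.1%, matched vehicle controls). Specific esterase (naphthol AS-D chloroacetate) was scored cytochemically with a commercial kit as the percentage of differentiated cells.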

HL-60 [7] = assay: Induction of terminal cell differentiation in human HL60 cells assessed as naphthol AS-D chloroacetate esterase activity at 8.1 uM after 4 days; format: functional; procedure, shortened: as §2
HL-60 [8] = assay: Induction of terminal cell differentiation in human HL60 cells assessed as naphthol AS-D chloroacetate esterase activity at 16.2 uM after 4 days; format: functional; procedure, shortened: as §2
HL-60 [9] = assay: Induction of terminal cell differentiation in human HL60 cells assessed as naphthol AS-D chloroacetate esterase activity at 32.3 uM after 4 days; format: functional; procedure, shortened: as §2
HL-60 [10] = assay: Cytotoxicity against human HL60 cells at 64.6 uM by naphthol AS-D chloroacetate esterase activity; format: cell-based; conditions: hl-60, 64.6 µM
Procedure, shortened: (§3)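 After 4-day treatment of HL-60 cells (samples in DMSO, final 0.1%), cells stained cytochemically for α-naphthyl acetate esterase or naphthol AS-D chloroacetate esterase.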

HL-60 [11] = assay: Induction of cell differentiation in human HL60 cells assessed as alpha naphthyl esterase activity at 4 uM after 4 days; format: functional
Procedure, shortened: (§4)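 HL-60 cells in RPMI 1640 with 5% heat-inactivated calf serum at 37° under 5% CO2. Log-phase cells diluted to 1.2×10^5 cells/ml and preincubated 18 h, then samples added in DMSO (final 0.1%, DMSO controls). Cells scored after 4 days.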

HL-60 [12] = assay: Induction of cell differentiation in human HL60 cells assessed as alpha naphthyl esterase activity at 8.1 uM after 4 days; format: functional; procedure, shortened: as §4
HL-60 [13] = assay: Induction of cell differentiation in human HL60 cells assessed as alpha naphthyl esterase activity at 16.2 uM after 4 days; format: functional; procedure, shortened: as §4
HL-60 [14] = assay: Induction of cell differentiation in human HL60 cells assessed as alpha naphthyl esterase activity at 32.3 uM after 4 days; format: functional; procedure, shortened: as §4
HL-60 [15] = assay: Cytotoxicity against human HL60 cells at 64.6 uM by alpha naphthyl esterase activity assay; format: cell-based; conditions: hl-60, 64.6 µM; procedure, shortened: as §3
HL-60 [16] = assay: Cytotoxicity against human HL60 cells by [3H]thymidine incorporation assay; format: cell-based
Procedure, shortened: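 After 4-day sample treatment, 100 μl of HL-60 cells pulsed with 0.5 μCi/ml [3H]thymidine (65 Ci/mmol) for 16 h. Cells harvested and counted by liquid scintillation. Incorporation per 10^6 cells given as sample DPM divided by DMSO-control DPM.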

HL-60 [17] = assay: Induction of terminal cell differentiation in human HL60 cells assessed as inhibition of [3H]thymidine incorporation at 32.3 uM after 4 days by liquid scintillation; format: functional; design: scale not given: the % may be the effect or the level left
Procedure, shortened: (§5)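 HL-60 cells were kept in RPMI 1640 with 5% heat-inactivated calf serum and penicillin/streptomycin at 37° under 5% CO2. Log-phase cells were diluted to 1.2×10^5 cells/ml and preincubated 18 h. Samples were added in DMSO (final 0.1%; vehicle controls matched) for 4 days. Aliquots then got 0.5 μCi/ml [3H]thymidine for 16 h more, were harvested and scintillation-counted. % incorporation per 10^6 cells = sample DPM / DMSO-control DPM.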

HL-60 [18] = assay: Induction of terminal cell differentiation in human HL60 cells assessed as inhibition of [3H]thymidine incorporation at 16.2 uM after 4 days by liquid scintillation; format: functional; design: scale not given: the % may be the effect or the level left; procedure, shortened: as §5
HL-60 [19] = assay: Induction of terminal cell differentiation in human HL60 cells assessed as inhibition of [3H]thymidine incorporation at 8.1 uM after 4 days by liquid scintillation; format: functional; design: scale not given: the % may be the effect or the level left; procedure, shortened: as §5
HL-60 [20] = assay: Induction of terminal cell differentiation in human HL60 cells assessed as inhibition of [3H]thymidine incorporation at 4 uM after 4 days by liquid scintillation; format: functional; design: scale not given: the % may be the effect or the level left; procedure, shortened: as §5
HL-60 [21] = assay: Induction of terminal cell differentiation in human HL60 cells at 4 uM after 4 days by NBT reduction assay; format: functional
Procedure, shortened: (§6)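 Log-phase HL-60 cells (RPMI 1640, 5% heat-inactivated calf serum, 37°, 5% CO2) were diluted to 1.2×10^5 cells/ml, preincubated 18 h, then treated 4 days with samples in DMSO (final 0.1%; DMSO controls). 10^6 cells were mixed 1:1 with fresh PBS holding 2 mg/ml NBT and 5 μg/ml TPA, 1 h at 37°. Formazan-positive cells were counted microscopically as % NBT-positive.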

HL-60 [22] = assay: Induction of terminal cell differentiation in human HL60 cells at 8.1 uM after 4 days by NBT reduction assay; format: functional; procedure, shortened: as §6
HL-60 [23] = assay: Induction of terminal cell differentiation in human HL60 cells at 16.2 uM after 4 days by NBT reduction assay; format: functional; procedure, shortened: as §6
HL-60 [24] = assay: Induction of terminal cell differentiation in human HL60 cells at 32.3 uM after 4 days by NBT reduction assay; format: functional; procedure, shortened: as §6
HL-60 [25] = assay: Cytotoxicity against human HL60 cells at 64.6 uM by NBT reduction assay; format: cell-based; conditions: hl-60, 64.6 µM; procedure, shortened: as §4
Platelet [26] = assay: Antiplatelet activity against rabbit platelet assessed as inhibition of arachidonic acid-induced platelet aggregation at 100 ug/ml; format: functional; conditions: Oryctolagus cuniculus
Platelet [27] = assay: Antiplatelet activity against rabbit platelet assessed as inhibition of collagen-induced platelet aggregation at 100 ug/ml; format: functional; conditions: Oryctolagus cuniculus
Platelet [28] = assay: Antiplatelet activity against rabbit platelet assessed as inhibition of platelet activating factor-induced platelet aggregation at 100 ug/ml; format: functional; conditions: Oryctolagus cuniculus
[29] = Cytotoxicity against human BC1 cells; format: functional; conditions: read-out: ED50 (the source's name)
Procedure, shortened: (§7)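 Cultured human cancer lines and murine P-388 cells. Complete dose-response data from at least five concentrations of test substance, each tested in duplicate.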

HT-1080 = assay: Cytotoxicity against human HT1080 cells; format: functional; conditions: read-out: ED50 (the source's name); procedure, shortened: as §7
Lu1 = assay: Cytotoxicity against human Lu1 cells; format: functional; conditions: read-out: ED50 (the source's name); procedure, shortened: as §7
SK-MEL = assay: Cytotoxicity against human SK-MEL cells; format: functional; conditions: read-out: ED50 (the source's name); procedure, shortened: as §7
Col2 = assay: Cytotoxicity against human Col2 cells; format: functional; conditions: read-out: ED50 (the source's name); procedure, shortened: as §7
KB = assay: Cytotoxicity against human KB cells; format: functional; conditions: read-out: ED50 (the source's name); procedure, shortened: as §7
[30] = Cytotoxicity against human multidrug-resistant KBV1 cells in presence of vinblastine; format: functional; conditions: KB-V1, read-out: ED50 (the source's name); procedure, shortened: as §7
[31] = Cytotoxicity against human multidrug-resistant KBV1 cells in absence of vinblastine; format: functional; conditions: KB-V1, read-out: ED50 (the source's name); procedure, shortened: as §7
P388 = assay: Cytotoxicity against mouse P388 cells; format: functional; conditions: read-out: ED50 (the source's name); procedure, shortened: as §7
A-431 = assay: Cytotoxicity against human A431 cells; format: functional; conditions: read-out: ED50 (the source's name); procedure, shortened: as §7
LNCaP = assay: Cytotoxicity against human LNCAP cells; format: functional; conditions: read-out: ED50; procedure, shortened: as §7
ZR-75-1 = assay: Cytotoxicity against human ZR-75-1 cells; format: functional; conditions: ZR-75-1, read-out: ED50; procedure, shortened: as §7
[32] = Cytotoxicity against human U373 cells; format: functional, U-373MG ATCC; conditions: U373 MG, read-out: ED50; procedure, shortened: as §7

Work on `CC(C)=CCCC1(C)C=Cc2c(c3ccccc3n(C)c2=O)O1` (stereo unspecified) yielded a viability at 4 µM (HL-60 [1]) of 98%, a viability at 8.1 µM (HL-60 [2]) of 95% and a viability at 16.2 µM (HL-60 [3]) of 93%. The viability at 32.3 µM (HL-60 [4]) was 78%, the viability at 64.6 µM (HL-60 [5]) was 9% and the Activity (HL-60 [6]) was 5%. For the same molecule, the Activity (HL-60 [7]) was 5.5%, the Activity (HL-60 [8]) was 6.5% and the Activity (HL-60 [9]) was 14.5%. The Activity (HL-60 [10]) was “Toxic”, the Activity (HL-60 [11]) was 4.5% and the Activity (HL-60 [12]) was 5.5%. For the same molecule, the Activity (HL-60 [13]) was 7.4%, the Activity (HL-60 [14]) was 24.3% and the Activity (HL-60 [15]) was “Toxic”. For the same molecule, the Activity (HL-60 [16]) was “Toxic”, the Activity (HL-60 [17]) was 0% and the Activity (HL-60 [18]) was 0%. For the same molecule, the Activity (HL-60 [19]) was 0%, the Activity (HL-60 [20]) was 0% and the Activity (HL-60 [21]) was 3.5%. For the same molecule, the Activity (HL-60 [22]) was 8%, the Activity (HL-60 [23]) was 9% and the Activity (HL-60 [24]) was 15.4%. The Activity (HL-60 [25]) was “Toxic”, the Activity (Platelet [26]) was “inactive” and the Activity (Platelet [27]) was “inactive”. For the same molecule, the Activity (Platelet [28]) was “inactive”, the EC50 [29] was 28.8 µM and the EC50 (HT-1080) was 28.8 µM. The EC50 (Lu1) was 28.8 µM, the EC50 (SK-MEL) was 28.4 µM and the EC50 (Col2) was 30.4 µM. The EC50 (KB) was 15.2 µM, the EC50 [30] was 6.5 µM and the EC50 [31] was 21.3 µM. The EC50 (P388) was 5.2 µM, the EC50 (A-431) was 28.8 µM and the EC50 (LNCaP) was 18.7 µM. For the same molecule, the EC50 (ZR-75-1) was 10 µM and the EC50 [32] was 17.1 µM.
